Results: PMC12144996 (Acta Pharmaceutica Sinica. B, 2025)
Where two headings read alike, the source gives them in different places.

Columns and labels:
MHV-A59 [1] = assay: Time-of-addition of ATV006 in MHV-A59-infected cells, viral load; assay type: cell-based, mouse hepatitis virus; conditions: ATV006 administered 48 h after the viral infection; MOI = 0.0001
HCoV-NL63 = assay type: cell-based; conditions: Human coronavirus NL63, LLC-MK2, read-out: EC50 for HCoV-NL63
MHV-A59 [2] = assay: Therapeutic treatment from 12 hpi in MHV-A59-infected BALB/c mice; assay type: in vivo, mouse hepatitis virus; conditions: 5 dpi; for Serum ALT and AST (liver injury markers): 50 mg/kg intragastric twice daily from 12 hpi, vs vehicle; for MHV replication in the lung (qRT-PCR and plaque assay): 500 mg/kg intragastric twice daily from 12 hpi
In short: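 BALB/c mice were infected intranasally with 4×10^5 PFU MHV-A59. At 5 dpi, lung and liver were assayed by qRT-PCR and L2-cell plaque assay. Orbital blood was clotted at room temperature and the serum run in ALT/AST kits.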

MHV-A59 [3] = assay: Delayed therapeutic treatment; assay type: in vivo, mouse hepatitis virus; conditions: 5 dpi; for Viral replication in the lung (qRT-PCR): start 24-96 hpi
In short: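 BALB/c mice under light isoflurane anaesthesia were infected intranasally with 4×10^5 PFU MHV-A59 in 40 μL DMEM. Test compound was started at delayed times post-infection and given every 12 h. At 5 dpi, lung and liver virus was measured by qRT-PCR and by plaque assay on L2 cells, with methyl cellulose overlay and crystal violet staining. Lungs were scored 0–4 for edema, mononuclear and PMN infiltration and hemorrhage; livers were blindly Ishak-scored. Serum ALT/AST measured by kit.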

[4] = cynomolgus monkeys; cited from earlier work
MHV = assay: Anti-animal coronavirus activity, viral load by qRT-PCR, MHV in L2 cells; assay type: cell-based, mouse hepatitis virus; conditions: Murine coronavirus, 48 h, read-out: EC50 for MHV
In short: (§1)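 Cells seeded in 48-well plates and grown 24 h to about 90% confluence, then washed three times with serum-free medium. Infected at MOI 0.01 for 1 h at 37 °C, then given medium with test compound dilutions or DMSO. After 48 h at 37 °C, cells and supernatants were harvested for viral load by qRT-PCR. EC50 taken from the dose–response curve; mean ± SEM.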

PEDV = assay: Anti-animal coronavirus activity, viral load by qRT-PCR, PEDV in Vero E6 cells; assay type: cell-based; conditions: Porcine epidemic diarrhea virus, Vero C1008, 48 h, read-out: EC50 for PEDV
In short: as §1

TGEV = assay: Anti-animal coronavirus activity, viral load by qRT-PCR, TGEV in ST cells; assay type: cell-based, transmissible gastroenteritis virus; conditions: Alphacoronavirus 1, 48 h, read-out: EC50 for TGEV
In short: as §1

HCoV-229E = assay: microbe, parasite or virus in culture; assay type: cell-based; conditions: Human coronavirus 229E, Huh-7, read-out: EC50 for HCoV-229E
MHV-A59 [5] = assay type: in vivo, mouse hepatitis virus
[6] = rats; cited from earlier work
HCoV-OC43 = assay: Anti-human coronavirus activity, viral RNA by qRT-PCR, HCoV-OC43 in HCT-8 cells; assay type: cell-based; conditions: Betacoronavirus 1, OC43, HCT-8, read-out: EC50 for HCoV-OC43
MHV-A59 [7] = assay: Prophylactic ATV006 in MHV-A59-infected BALB/c mice, liver; assay type: in vivo, mouse hepatitis virus
MHV-A59 [8] = assay: Prophylactic ATV006 in intranasally MHV-A59-infected BALB/c mice, lung; assay type: in vivo, mouse hepatitis virus; conditions: 3 dpi
In short: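 BALB/c mice were inoculated intranasally with 4×10^5 PFU MHV-A59 under mild isoflurane anaesthesia. They received vehicle (n = 6) or test compound at 500, 250, 100 or 50 mg/kg intragastric twice daily as prophylaxis (n = 5). Lungs were taken at 3 dpi for qRT-PCR and for plaque assay on L2 cells (methyl cellulose overlay, crystal violet). Lung sections were zinc formalin-fixed, 4 μm, H&E stained.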

[9] = ATV006 500 mg/kg administered at 24 hpi
[10] = […], GS-441524 50 mg/kg oral once daily
[11] = […], remdesivir 20 mg/kg intraperitoneal once daily

Compound: CC(C)C(=O)OC[C@H]1O[C@@](C#N)(c2ccc3c(N)ncnn23)[C@H](O)[C@@H]1O [ATV006]
- Inhibition of MHV-A59 viral load (MHV-A59 [1]): no inhibitory effect was observed
- EC50 (HCoV-NL63): 800 nM
- Serum ALT and AST (liver injury markers) (MHV-A59 [2]): significantly reduced the liver injury markers ALT and AST
- MHV replication in the lung (qRT-PCR and plaque assay) (MHV-A59 [2]): significantly inhibited MHV replication in the lung
- MHV replication in the liver (qRT-PCR) (MHV-A59 [2]; ATV006 2-50 mg/kg intragastric twice daily from 12 hpi): inhibited MHV replication in a dose-dependent manner
- Virus titers in the liver (plaque assay) (MHV-A59 [2]; ATV006 at 2, 10, 25, 50 mg/kg twice daily from 12 hpi): below the detection limit of the plaque assay
- MHV replication in the liver (qRT-PCR) (MHV-A59 [3]; ATV006 2 mg/kg, delayed treatment): ineffective
- Liver pathology (Ishak scoring) (MHV-A59 [3]; ATV006 10 mg/kg administered at 24, 48 and 72 hpi): significantly reduced liver piecemeal necrosis, bridging necrosis, circumscribed hepatic necrosis, and portal inflammation
- Serum ALT and AST levels (MHV-A59 [3]; ATV006 10 mg/kg, delayed treatment): alleviated liver injury
- Virus titers in the liver (plaque assay) (MHV-A59 [3]; ATV006 50 mg/kg administered as late as 96 hpi): reduced virus titers to levels undetectable by plaque assay
- Viral replication in the lung (qRT-PCR) (MHV-A59 [3]; ATV006 250 mg/kg every 12 h): significant inhibition of viral replication only when ATV006 treatment (250 mg/kg) began no later than 24 hpi
- Bleeding in the lungs (hemorrhage score) (MHV-A59 [3]; [9]): did not improve significantly
- Lung pathology: edema, monocyte and neutrophil infiltration (MHV-A59 [3]; [9]): reduced pulmonary edema and monocyte and neutrophil infiltration
- Viral replication in the lung (qRT-PCR) (MHV-A59 [3]; ATV006 500 mg/kg every 12 h): effective when started within 48 hpi
- Infectious viral particles in the lungs (plaque assay) (MHV-A59 [3]; ATV006 500 mg/kg initiated within 48 hpi): No infectious viral particles were detected
- MHV replication in the liver (qRT-PCR) (MHV-A59 [3]; ATV006 10, 25 and 50 mg/kg administered at 24 or 48 hpi): significantly inhibited MHV replication
- Oral bioavailability [4]: high oral bioavailability
- EC50 (MHV): 265 nM
- EC50 (PEDV): 1050 nM
- EC50 (TGEV): 3040 nM
- EC50 (HCoV-229E): 1120 nM
- Survival (MHV-A59 [5]; […], ATV006 2 mg/kg intragastric once daily): all died by 10 dpi
- Mortality and weight loss (MHV-A59 [5]; […], ATV006 5 to 50 mg/kg intragastric once daily): effectively prevented mortality and weight loss
- Reduction of viral titers in the liver (MHV-A59 [5]; mouse, in vivo, 2 mg/kg): approximately sixfold
- Live virus in the liver (plaque assay) (MHV-A59 [5]; mouse, in vivo, 50 mg/kg): no live virus was found in the liver
- Reduction of viral titers in the liver (MHV-A59 [5]; mouse, in vivo, 50 mg/kg): 1,000,000 fold
- Oral bioavailability [6]: high oral bioavailability
- EC50 (HCoV-OC43): 2900 nM
- Inflammatory cell infiltration in the liver (histopathology) (MHV-A59 [7]; ATV006 50 mg/kg intragastric twice daily): significant reduction in inflammatory cell infiltration
- Serum ALT and AST (liver injury markers) (MHV-A59 [7]; ATV006 50 mg/kg intragastric twice daily, 3 dpi, vs control): lower in the ATV006-treated group than in the control group
- Viral titers in the liver (plaque assay) (MHV-A59 [7]; ATV006-treated group, prophylactic, 3 dpi): below the detection limit
- Expression of inflammatory cytokines in the liver (MHV-A59 [7]; ATV006 prophylactic, 3 dpi): significant decrease in the expression of various inflammatory cytokines in the liver
- Inflammatory cell infiltration in lung (histopathology) (MHV-A59 [8]; ATV006 500 mg/kg intragastric twice daily): vehicle-treated mice had more inflammatory cell infiltration compared to mice treated with ATV006
- MHV infectious particles in the lung (plaque assay) (MHV-A59 [8]; ATV006 50-500 mg/kg intragastric twice daily): dose-dependent decrease in the number of MHV infectious particles
- Inflammatory cytokines and chemokines in the lung (Ifnβ, Cxcl10, Il6, Il1β, Ifnγ) (MHV-A59 [8]; ATV006 prophylactic): significantly reduced the production of inflammatory cytokines and chemokines in the lung

Compound: N#C[C@@]1(c2ccc3c(N)ncnn23)O[C@H](CO)[C@@H](O)[C@H]1O [GS-441524, reference compound]
- Serum ALT and AST (liver injury markers) (MHV-A59 [2]): significantly reduced the liver injury markers ALT and AST
- MHV replication in the lung (qRT-PCR and plaque assay) (MHV-A59 [2]): only ATV006 significantly inhibited MHV replication in the lung
- Virus titers in the liver (plaque assay) (MHV-A59 [2]; GS-441524 at 25, 50 mg/kg twice daily from 12 hpi): below the detection limit of the plaque assay
- Body weight compared with ATV006 (50 mg/kg) (MHV-A59 [5]; [10]): lower than that of mice treated with ATV006
- Survival (MHV-A59 [5]; [10]): prevented MHV-infected mice from dying

Compound: CCC(CC)COC(=O)[C@H](C)N[P@](=O)(OC[C@H]1O[C@@](C#N)(c2ccc3c(N)ncnn23)[C@H](O)[C@@H]1O)Oc1ccccc1 [remdesivir, reference compound]
- Body weight compared with ATV006 (50 mg/kg) (MHV-A59 [5]; [11]): lower than that of mice treated with ATV006
- Survival (MHV-A59 [5]; [11]): prevented MHV-infected mice from dying
